# Assay results taken from ChEMBL document CHEMBL1154352, “Toll-like receptor 7 selective synthetic oligoribonucleotide agonists: synthesis and structure-activity relationship studies” (J Med Chem, 2009).
# Active and inactive are the calls of the source. The calls are words filed in the database; no cut-off is given here.
# How the values were obtained:
# Splenocyte [1] = experiment: Immunomodulatory activity in C57BL/6 mouse splenocytes bearing TLR7 receptor assessed as IL12 release at 100 ug/ml after 24 hrs by ELISA; format: functional, cell-based
# Method in brief: (§1)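 C57BL/6 splenocytes in RPMI 1640 with 10% FBS, penicillin/streptomycin, 2 mM L-glutamine, plated at 5 × 10^6 cells/mL; compounds in PBS added, 37 °C for 24 h. Supernatant IL-12 and IL-6 by ELISA; representative of three independent experiments.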
# [2] = molecular target: Toll-like receptor 3 (Homo sapiens) (UniProt O15455); experiment: Activation of human TLR3 expressed in HEK293 assessed as induction of NF-kappaB activity reporter gene assay; format: cell-based
# Chain of Toll-like receptor 3 (Homo sapiens) (O15455 whole entry): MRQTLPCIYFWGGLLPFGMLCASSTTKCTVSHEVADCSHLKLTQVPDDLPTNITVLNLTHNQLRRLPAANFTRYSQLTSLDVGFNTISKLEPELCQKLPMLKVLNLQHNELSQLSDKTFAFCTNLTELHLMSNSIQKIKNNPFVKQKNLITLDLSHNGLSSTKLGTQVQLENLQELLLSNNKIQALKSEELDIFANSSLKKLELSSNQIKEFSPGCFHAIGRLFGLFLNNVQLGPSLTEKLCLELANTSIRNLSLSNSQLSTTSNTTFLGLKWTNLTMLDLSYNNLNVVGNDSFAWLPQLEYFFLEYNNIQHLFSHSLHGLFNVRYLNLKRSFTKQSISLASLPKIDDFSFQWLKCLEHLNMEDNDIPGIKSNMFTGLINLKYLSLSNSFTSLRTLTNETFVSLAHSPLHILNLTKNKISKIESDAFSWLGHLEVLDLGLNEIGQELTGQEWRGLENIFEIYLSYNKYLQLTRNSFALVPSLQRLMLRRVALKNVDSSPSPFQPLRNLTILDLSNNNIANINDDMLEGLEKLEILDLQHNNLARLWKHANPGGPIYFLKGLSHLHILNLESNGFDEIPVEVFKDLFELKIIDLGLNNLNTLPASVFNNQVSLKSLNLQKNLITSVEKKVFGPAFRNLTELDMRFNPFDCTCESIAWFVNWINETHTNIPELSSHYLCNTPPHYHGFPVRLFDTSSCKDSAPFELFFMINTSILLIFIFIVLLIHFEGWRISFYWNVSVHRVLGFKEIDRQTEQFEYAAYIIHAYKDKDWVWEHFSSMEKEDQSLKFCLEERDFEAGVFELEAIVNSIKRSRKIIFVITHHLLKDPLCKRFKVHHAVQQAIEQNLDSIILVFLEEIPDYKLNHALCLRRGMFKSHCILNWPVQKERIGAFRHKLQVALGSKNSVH
# Splenocyte [3] = experiment: Immunomodulatory activity in C57BL/6 mouse splenocytes bearing TLR7 receptor assessed as IL6 release at 100 ug/ml after 24 hrs by ELISA; format: functional, cell-based; method in brief: as §1
# [4] = molecular target: T1, Toll-like receptor 9 (Mus musculus) (UniProt Q9EQU3); experiment: Activation of mouse TLR9 expressed in HEK293 assessed as induction of NF-kappaB activity reporter gene assay; format: cell-based
# T1 sequence (whole entry): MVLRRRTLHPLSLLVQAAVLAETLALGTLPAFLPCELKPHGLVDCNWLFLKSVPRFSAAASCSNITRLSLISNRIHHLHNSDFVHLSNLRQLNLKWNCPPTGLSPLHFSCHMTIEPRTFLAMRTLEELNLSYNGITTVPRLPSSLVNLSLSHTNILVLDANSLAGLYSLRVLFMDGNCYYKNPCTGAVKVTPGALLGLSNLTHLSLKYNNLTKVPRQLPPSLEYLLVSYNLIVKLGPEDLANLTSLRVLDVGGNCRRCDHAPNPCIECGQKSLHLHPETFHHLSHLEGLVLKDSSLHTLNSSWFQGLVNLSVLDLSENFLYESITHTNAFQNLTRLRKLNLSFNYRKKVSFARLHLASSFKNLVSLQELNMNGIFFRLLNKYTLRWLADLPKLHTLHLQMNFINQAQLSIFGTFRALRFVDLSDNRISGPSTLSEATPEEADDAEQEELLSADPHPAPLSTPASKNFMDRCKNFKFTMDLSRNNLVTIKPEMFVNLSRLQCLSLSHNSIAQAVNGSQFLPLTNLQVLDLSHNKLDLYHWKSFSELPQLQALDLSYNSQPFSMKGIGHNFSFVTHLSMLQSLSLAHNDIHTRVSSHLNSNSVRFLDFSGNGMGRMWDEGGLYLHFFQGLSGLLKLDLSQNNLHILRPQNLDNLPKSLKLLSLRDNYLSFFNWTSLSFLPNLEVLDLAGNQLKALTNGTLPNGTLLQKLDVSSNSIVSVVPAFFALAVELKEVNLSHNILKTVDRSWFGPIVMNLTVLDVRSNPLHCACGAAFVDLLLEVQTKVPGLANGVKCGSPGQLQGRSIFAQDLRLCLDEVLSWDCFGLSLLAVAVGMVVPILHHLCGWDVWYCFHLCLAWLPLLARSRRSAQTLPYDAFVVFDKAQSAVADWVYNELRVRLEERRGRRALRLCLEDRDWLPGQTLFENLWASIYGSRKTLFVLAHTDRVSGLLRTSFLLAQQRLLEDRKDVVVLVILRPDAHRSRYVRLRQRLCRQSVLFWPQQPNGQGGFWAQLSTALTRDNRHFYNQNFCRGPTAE
# [5] = molecular target: T2, Toll-like receptor 7 (Homo sapiens) (UniProt Q9NYK1); experiment: Activation of human TLR7 expressed in HEK293XL assessed as fold induction of NF-kappaB activity at 50 ug/ml after 18 hrs by reporter gene assay relative to control
# T2 sequence (whole entry): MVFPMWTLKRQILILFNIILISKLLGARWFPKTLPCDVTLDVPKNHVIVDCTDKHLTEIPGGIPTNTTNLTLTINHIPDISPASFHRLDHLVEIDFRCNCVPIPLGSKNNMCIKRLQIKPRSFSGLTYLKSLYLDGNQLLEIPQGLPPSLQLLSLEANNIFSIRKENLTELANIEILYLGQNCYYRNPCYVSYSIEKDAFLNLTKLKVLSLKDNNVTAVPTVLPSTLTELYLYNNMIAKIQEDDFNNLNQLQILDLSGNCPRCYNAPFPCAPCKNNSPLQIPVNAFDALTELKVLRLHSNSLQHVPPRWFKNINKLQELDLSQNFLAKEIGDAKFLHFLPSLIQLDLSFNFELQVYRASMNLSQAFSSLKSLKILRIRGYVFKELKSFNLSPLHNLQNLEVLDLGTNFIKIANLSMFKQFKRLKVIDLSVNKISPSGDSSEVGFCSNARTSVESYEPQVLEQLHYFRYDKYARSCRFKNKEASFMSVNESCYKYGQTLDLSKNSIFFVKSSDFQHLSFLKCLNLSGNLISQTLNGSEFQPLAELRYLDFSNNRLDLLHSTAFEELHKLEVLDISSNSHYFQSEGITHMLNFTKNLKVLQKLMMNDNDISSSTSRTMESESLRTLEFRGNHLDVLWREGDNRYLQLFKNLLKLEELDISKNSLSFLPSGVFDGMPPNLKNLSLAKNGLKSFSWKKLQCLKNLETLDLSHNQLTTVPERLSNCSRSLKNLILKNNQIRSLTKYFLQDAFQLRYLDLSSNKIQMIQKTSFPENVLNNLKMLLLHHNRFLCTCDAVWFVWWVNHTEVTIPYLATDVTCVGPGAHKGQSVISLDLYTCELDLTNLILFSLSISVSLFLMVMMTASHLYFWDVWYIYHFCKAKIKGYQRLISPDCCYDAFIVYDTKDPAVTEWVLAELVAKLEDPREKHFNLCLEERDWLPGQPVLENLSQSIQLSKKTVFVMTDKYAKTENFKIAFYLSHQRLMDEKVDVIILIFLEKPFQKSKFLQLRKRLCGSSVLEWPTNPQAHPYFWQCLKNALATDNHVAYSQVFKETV
# Method in brief: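 HEK293 cells stably expressing human TLR7 or TLR8, transiently transfected with SEAP reporter plasmid; medium replaced, SIMRA compounds added, 18 h incubation. Supernatant SEAP measured by QuantiBlue; expressed as fold increase in NF-κB activity over PBS control. Tabulated data at 50 μg/mL, representative of three independent experiments.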
# Homo sapiens = species on record: Homo sapiens; experiment: Ratio of human TLR7 activity to human TLR8 activity
# Method in brief: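 TLR7/TLR8 ratio computed from fold NF-κB (SEAP reporter) activation in HEK293 cells stably expressing human TLR7 versus TLR8, compounds at 50 μg/mL, 18 h exposure; representative of three independent experiments.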
Activity (Splenocyte [1]),Activity [2],Activity (Splenocyte [3]),Activity [4],fold change (FC) [5],Ratio (Homo sapiens),SMILES
Active,inactive,Active,inactive,22.9,114,Nc1ccn([C@@H]2O[C@H](COP(=O)(S)O[C@H]3[C@@H](O)[C@H](n4cnc5c(N)ncnc54)O[C@@H]3COP(=O)(S)O[C@H]3[C@@H](O)[C@H](n4ccc5c(=O)[nH]c(N)nc54)O[C@@H]3COP(=O)(S)O[C@H]3[C@@H](O)[C@H](n4ccc(=O)[nH]c4=O)O[C@@H]3COP(=O)(S)O[C@H]3[C@@H](O)[C@H](n4ccc(=O)[nH]c4=O)O[C@@H]3COP(=O)(S)O[C@H]3[C@@H](O)[C@H](n4cnc5c(N)ncnc54)O[C@@H]3COP(=O)(S)O[C@H]3[C@@H](O)[C@H](n4cnc5c(N)ncnc54)O[C@@H]3CO)[C@@H](OP(=O)(S)OC[C@H]3O[C@@H](n4ccc5c(=O)[nH]c(N)nc54)[C@H](O)[C@@H]3OP(=O)(S)OC[C@H]3O[C@@H](n4ccc(N)nc4=O)[C@H](O)[C@@H]3OP(=O)(S)OC[C@H]3O[C@@H](n4ccc(=O)[nH]c4=O)[C@H](O)[C@@H]3OP(=O)(S)OC[C@H]3O[C@@H](n4ccc5c(=O)[nH]c(N)nc54)[C@H](O)[C@@H]3OP(=O)(S)OCC(O)COP(=O)(S)O[C@H]3[C@@H](O)[C@H](n4ccc5c(=O)[nH]c(N)nc54)O[C@@H]3COP(=O)(S)O[C@H]3[C@@H](O)[C@H](n4ccc(=O)[nH]c4=O)O[C@@H]3COP(=O)(S)O[C@H]3[C@@H](O)[C@H](n4ccc(N)nc4=O)O[C@@H]3COP(=O)(S)O[C@H]3[C@@H](O)[C@H](n4ccc5c(=O)[nH]c(N)nc54)O[C@@H]3COP(=O)(S)O[C@H]3[C@@H](O)[C@H](n4ccc(N)nc4=O)O[C@@H]3COP(=O)(S)O[C@H]3[C@@H](O)[C@H](n4cnc5c(N)ncnc54)O[C@@H]3COP(=O)(S)O[C@H]3[C@@H](O)[C@H](n4ccc5c(=O)[nH]c(N)nc54)O[C@@H]3COP(=O)(S)O[C@H]3[C@@H](O)[C@H](n4ccc(=O)[nH]c4=O)O[C@@H]3COP(=O)(S)O[C@H]3[C@@H](O)[C@H](n4ccc(=O)[nH]c4=O)O[C@@H]3COP(=O)(S)O[C@H]3[C@@H](O)[C@H](n4cnc5c(N)ncnc54)O[C@@H]3COP(=O)(S)O[C@H]3[C@@H](O)[C@H](n4cnc5c(N)ncnc54)O[C@@H]3CO)[C@H]2O)c(=O)n1 (some centres not stated)
Active,inactive,Active,inactive,18.4,4,Nc1ccn([C@@H]2O[C@H](COP(=O)(S)O[C@H]3[C@@H](O)[C@H](n4cnc5c(N)ncnc54)O[C@@H]3COP(=O)(S)O[C@H]3[C@@H](O)[C@H](n4ccc5c(=O)[nH]c(N)nc54)O[C@@H]3COP(=O)(S)O[C@H]3[C@@H](O)[C@H](n4ccc(=O)[nH]c4=O)O[C@@H]3CO)[C@@H](OP(=O)(S)OC[C@H]3O[C@@H](n4ccc5c(=O)[nH]c(N)nc54)[C@H](O)[C@@H]3OP(=O)(S)OC[C@H]3O[C@@H](n4cnc5c(N)ncnc54)[C@H](O)[C@@H]3OC[C@H]3O[C@@H](n4ccc(=O)[nH]c4=O)[C@H](O)[C@@H]3OP(=O)(S)ON[C@H]3O[C@@H](n4ccc5c(=O)[nH]c(N)nc54)[C@H](O)[C@@H]3OP(=O)(S)OC[C@H]3O[C@@H](n4cnc5c(N)ncnc54)[C@H](O)[C@@H]3OP(=O)(S)OC[C@H]3O[C@@H](n4ccc(=O)[nH]c4=O)[C@H](O)[C@@H]3OP(=O)(S)OC[C@H]3O[C@@H](n4ccc(=O)[nH]c4=O)[C@H](O)[C@@H]3OP(=O)(S)OCC(O)COP(=O)(S)O[C@H]3[C@@H](O)[C@H](n4ccc(=O)[nH]c4=O)O[C@@H]3COP(=O)(S)O[C@H]3[C@@H](O)[C@H](n4ccc(=O)[nH]c4=O)O[C@@H]3COP(=O)(S)O[C@H]3[C@@H](O)[C@H](n4cnc5c(N)ncnc54)O[C@@H]3COP(=O)(S)O[C@H]3[C@@H](O)[C@H](n4ccc5c(=O)[nH]c(N)nc54)O[C@@H]3NOP(=O)(S)O[C@H]3[C@@H](O)[C@H](n4ccc(=O)[nH]c4=O)O[C@@H]3CO[C@H]3[C@@H](O)[C@H](n4cnc5c(N)ncnc54)O[C@@H]3COP(=O)(S)O[C@H]3[C@@H](O)[C@H](n4ccc5c(=O)[nH]c(N)nc54)O[C@@H]3COP(=O)(S)O[C@H]3[C@@H](O)[C@H](n4ccc(N)nc4=O)O[C@@H]3COP(=O)(S)O[C@H]3[C@@H](O)[C@H](n4cnc5c(N)ncnc54)O[C@@H]3COP(=O)(S)O[C@H]3[C@@H](O)[C@H](n4ccc5c(=O)[nH]c(N)nc54)O[C@@H]3COP(=O)(S)O[C@H]3[C@@H](O)[C@H](n4ccc(=O)[nH]c4=O)O[C@@H]3CO)[C@H]2O)c(=O)n1 (some centres not stated)
